This is a sample that favours compounds with a hit; in the whole collection about 5.3% have one here.
Mdm2-MdmX inh – inhibitors of human Mdm2-MdmX association, primary screen, cell-based, luminescence, split luciferase, SaOS-2, uHTS | Protein Mdm4 (Homo sapiens) + E3 ubiquitin-protein ligase Mdm2 (Homo sapiens), … | SaOS-2 split-luciferase Mdm2/MdmX complementation | inhibition, % at 8 µM | 3% of 330,000 active;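 active means inhibition of at least 50% at 8 µM in the primary screen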
Target sequence (O15151 whole entry, looked up): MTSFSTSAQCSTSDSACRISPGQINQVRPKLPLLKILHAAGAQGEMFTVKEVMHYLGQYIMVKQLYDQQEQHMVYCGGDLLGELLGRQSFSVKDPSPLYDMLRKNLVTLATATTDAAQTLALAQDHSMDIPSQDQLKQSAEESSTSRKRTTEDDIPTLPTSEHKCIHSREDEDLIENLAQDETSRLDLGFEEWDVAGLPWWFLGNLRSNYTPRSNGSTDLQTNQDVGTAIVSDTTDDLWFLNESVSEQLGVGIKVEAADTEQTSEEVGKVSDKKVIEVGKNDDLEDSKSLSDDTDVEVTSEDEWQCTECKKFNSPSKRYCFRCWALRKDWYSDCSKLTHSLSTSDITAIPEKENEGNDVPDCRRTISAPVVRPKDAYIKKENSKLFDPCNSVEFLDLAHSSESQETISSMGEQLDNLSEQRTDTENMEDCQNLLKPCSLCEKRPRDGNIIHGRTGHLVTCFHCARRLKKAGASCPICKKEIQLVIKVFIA
Target sequence (Q00987 whole entry, looked up): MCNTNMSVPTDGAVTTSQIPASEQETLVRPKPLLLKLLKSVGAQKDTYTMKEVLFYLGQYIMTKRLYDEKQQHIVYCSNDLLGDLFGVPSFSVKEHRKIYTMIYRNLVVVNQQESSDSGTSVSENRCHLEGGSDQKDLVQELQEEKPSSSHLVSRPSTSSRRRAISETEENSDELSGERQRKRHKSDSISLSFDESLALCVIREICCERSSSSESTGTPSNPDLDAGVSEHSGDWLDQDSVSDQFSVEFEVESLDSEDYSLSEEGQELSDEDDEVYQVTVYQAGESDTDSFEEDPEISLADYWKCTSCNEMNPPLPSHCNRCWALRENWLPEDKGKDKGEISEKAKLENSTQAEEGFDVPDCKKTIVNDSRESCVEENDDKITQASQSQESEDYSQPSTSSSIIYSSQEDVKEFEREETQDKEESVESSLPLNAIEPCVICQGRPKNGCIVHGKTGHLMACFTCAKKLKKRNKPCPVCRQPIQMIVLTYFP
T cruzi inh – inhibitors of intracellular T. cruzi growth, primary screen, luminescence, NIH3T3 host cells; T. cruzi beta-gal in NIH3T3, 90 h; inhibition, % (no concentration beside the values); 1.4% of 300,000 active;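 active means mean inhibition across valid replicates above about 55%, limit read from the data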;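 further: signal also drops with host cell toxicity which is not excluded here; 0% = plate median of DMSO wells and 100% = zero luminescence signal; higher percent means less beta-gal luminescence so fewer parasites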
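assay system = mouse NIH/3T3 fibroblasts infected with β-gal-expressing T. cruzi Tulahuen C4 | input = 5,000 NIH/3T3 host cells per well | buffer or medium = DMEM plus 2% FBS | timing = 3 h host attachment, then at least 90 h co-culture | measured by = GalScreen luminescence, 60 min | evaluation = luminescence reflecting intracellular parasite burden, expressed as percent inhibition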
Calb FLC – C. albicans growth inhibition with fluconazole, primary screen, CaCi-2 strain, Alamar Blue fluorescence. 0.57% of 300,000 active. C. albicans CaCi-2 (fluconazole-resistant clinical isolate) + fluconazole, 48 h. growth inhibition, % (concentration not given with the values). AID 1979, 2009;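 active means growth inhibition above about 58% in most replicates, limit read from the data, passing the limit was not always enough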;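 further: all wells also contain fluconazole at 8 µg/ml as a sub-toxic cotreatment; 0% = median of DMSO wells and 100% = median of geldanamycin control wells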
CSC inhib – cancer stem cell viability inhibitors, primary screen, luminescence | 1.1% of 300,000 active | cancer stem cell-like cells viability | AID 2717, 2010 | inhibition, % at 7.5 µM; in the data active means inhibition above about 75%; tested in HMLE shEcad cells
Beta apoptosis – inhibitors of cytokine-induced beta cell apoptosis, primary screen, luminescence. INS-1E cytokine-induced death, ATP luminescence, 48 h; percent of positive-control rescue, neutral wells zero. protection from apoptosis, % (no concentration beside the values). 0.8% of 300,000 active. AID 435005, 2010;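 active means Every replicate reaches about 75%, or at least half do and their mean reaches it too, limit read from the data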;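 further: 0% = cytokine-treated negative control wells and 100% = positive control rescue; higher means more ATP so stronger rescue from cytokine killing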
NALP3 yeast inh – NALP3 inflammasome inhibitors in reconstituted yeast, primary screen, luminescence, uHTS | Yeast reconstituted NLRP3/ASC/caspase-1, beta-gal luminescence, 24 h | inhibition, % at 10 µM | 0.39% of 330,000 active;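 active means inhibition of 50% or more; inactive means inhibition below 50%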;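 further: plate controls were induced DMSO wells for no effect and uninduced yeast grown without galactose for full effect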
Mdm2 MdmX conf – Mdm2-MdmX complex disruptors, retested hits, confirmation, luminescence, single concentration; 55% of 10,000 active; shares compounds with Mdm2-MdmX inh; AID 489028, 2010; inhibition, % at 8 µM; Mdm2-MdmX binding, luminescent assay; in the data active means inhibition above about 40%
Full FLuc ctr – full-length luciferase signal inhibition, confirmation, counter-screen for Mdm2/MdmX interaction inhibitor project, cell-based, single concentration, SaOS-2; SaOS-2 full-length luciferase counterscreen, luminescence; 77% of 6,200 active; shares compounds with Mdm2-MdmX inh; inhibition, % at 8 µM;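 active means mean inhibition at 8 µM reaching about 37%, which flags the compound as non-specific, limit read from the data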;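 further: p53-null SaOS-2 cells with luciferase driven by a doxycycline-inducible promoter; compound on cells about two nights before reading with doxycycline added after day one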
Active calls of the source: *.

For CCOc1cc(CNc2ccc3c(c2)OCCO3)cc(Br)c1OC the results were Mdm2-MdmX inh 76*, T cruzi inh 7, Calb FLC -3, CSC inhib 78*, Beta apoptosis 17, NALP3 yeast inh 11, Mdm2 MdmX conf 73* and Full FLuc ctr 66*.
O=C(Nc1ccncc1)c1ccc(N2CCCC2=O)cc1 was read as Mdm2-MdmX inh 16, T cruzi inh -13, Calb FLC 3, CSC inhib 6, Beta apoptosis 10 and NALP3 yeast inh -12.
Screening CCN(CC)CCCCCCCCOC(=O)c1cc(OC)c(OC)c(OC)c1 returned Mdm2-MdmX inh 50*, CSC inhib 35, Beta apoptosis 6, NALP3 yeast inh 20 and Mdm2 MdmX conf 28.
For COc1ccc(C(=O)Nc2nc3cc(OC)c(OC)cc3c(=O)[nH]2)cc1 the results were Mdm2-MdmX inh 71*, CSC inhib 3, Beta apoptosis 18, NALP3 yeast inh 10 and Mdm2 MdmX conf -10.
For COc1ccc(C(C(=O)NC2CCCCC2)N(C(=O)CCl)c2ccc(OC)cc2)cc1 (centres undefined) the results were Mdm2-MdmX inh 100*, T cruzi inh 18, Calb FLC -14, CSC inhib -11, Beta apoptosis -5, NALP3 yeast inh 14, Mdm2 MdmX conf 100* and Full FLuc ctr 50*.
Screening Cn1nc(C(F)(F)F)c(-c2ccc(Br)cc2)c1NC(=O)Nc1ccc(F)cc1F returned Mdm2-MdmX inh 91*, T cruzi inh 47, Calb FLC -3, CSC inhib 62, Beta apoptosis 32, NALP3 yeast inh 19, Mdm2 MdmX conf 50* and Full FLuc ctr 39*.
Screening COc1ccccc1N1CCN(CC(=O)Nc2ccc(CN3CCCCC3)cc2)CC1 returned Mdm2-MdmX inh -13, T cruzi inh 7, Calb FLC 8, CSC inhib 8, Beta apoptosis -5 and NALP3 yeast inh 18.
Screening COC(=O)c1ccc(CNC(=O)Cn2cnc3c(SC)nc(N)nc32)cc1 returned Mdm2-MdmX inh -13, Beta apoptosis -4 and NALP3 yeast inh 3.
Screening CC(C)OC(=O)c1c2nc3ccccc3nc2n2c1[nH]c(=O)c1ccccc12 returned Mdm2-MdmX inh 60*, T cruzi inh 27, Calb FLC -7, CSC inhib -21, Beta apoptosis 6, NALP3 yeast inh -4, Mdm2 MdmX conf 33 and Full FLuc ctr 48*.
`COc1ccc(-c2csc(Nc3cccc(C)n3)n2)cc1` gave Mdm2-MdmX inh -185, T cruzi inh 9, Calb FLC 9, CSC inhib 31 and NALP3 yeast inh 30.
Screening CC1CCc2c(sc(NC(=O)CCc3nc4ccccc4c(=O)[nH]3)c2C#N)C1 (centres undefined) returned Mdm2-MdmX inh 72*, CSC inhib 23, Beta apoptosis 11, NALP3 yeast inh -12, Mdm2 MdmX conf 71* and Full FLuc ctr 60*.
Screening O=C(Nc1nc(-c2ccccn2)cs1)c1ncc(Cl)c(Cl)c1Cl returned Mdm2-MdmX inh 74*, T cruzi inh 35, Calb FLC -10, CSC inhib -12, Beta apoptosis 16, NALP3 yeast inh 5 and Mdm2 MdmX conf 35.
Screening C(=N\N(Cc1ccccc1)c1ccccc1)/c1cccnc1 returned Mdm2-MdmX inh 9, T cruzi inh 24, Calb FLC 3, CSC inhib 10, Beta apoptosis 0 and NALP3 yeast inh 6.
O=C(CSc1nnnn1C1CC1)N1CCN(Cc2ccccc2F)CC1 was read as Mdm2-MdmX inh 7, Beta apoptosis -13 and NALP3 yeast inh 16.
CN(C)S(=O)(=O)c1ccc(-c2csc(N/N=C/c3ccc(O)cc3)n2)cc1 was read as Mdm2-MdmX inh 100*, T cruzi inh 21, Calb FLC 4, CSC inhib 130*, Beta apoptosis 14, NALP3 yeast inh 11, Mdm2 MdmX conf 83* and Full FLuc ctr 38*.
For COc1ccccc1[C@]1(C)ON(c2ccccc2C(F)(F)F)C1=O the results were Mdm2-MdmX inh 92*, CSC inhib 48, Beta apoptosis -12, NALP3 yeast inh 16, Mdm2 MdmX conf 77* and Full FLuc ctr 37*.
`COc1ccc(C(CNC(=O)c2oc3cc(Br)ccc3c2C)N2CCCCC2)cc1` (centres undefined) gave Mdm2-MdmX inh 44, T cruzi inh 5, Calb FLC -18, CSC inhib -6, Beta apoptosis 3 and NALP3 yeast inh 18.
For CCCn1c(N)c(N(CCOC)C(=O)C(C)Oc2ccc(F)cc2)c(=O)[nH]c1=O (centres undefined) the results were Mdm2-MdmX inh 17, T cruzi inh 1, Calb FLC -1, Beta apoptosis 2 and NALP3 yeast inh 13.
`O=C1N(c2ccccc2C(F)(F)F)O[C@@]1(c1ccccc1)C1CCCC1` gave Mdm2-MdmX inh 77*, CSC inhib 61, Beta apoptosis -2, NALP3 yeast inh 22, Mdm2 MdmX conf 51* and Full FLuc ctr 56*.
`COc1cccc(CN(Cc2ccccc2F)S(=O)(=O)c2ccc(S(=O)(=O)NCc3ccccc3)cc2)c1` gave Mdm2-MdmX inh 52*, T cruzi inh 45, Calb FLC 0, CSC inhib 12, Beta apoptosis 0, NALP3 yeast inh 1 and Mdm2 MdmX conf 34.
For Cc1cc(Cl)c(OCCOCCN2CCCCC2)c(Br)c1 the results were Mdm2-MdmX inh -8, T cruzi inh 31, Calb FLC -20, CSC inhib 63, Beta apoptosis 3 and NALP3 yeast inh 16.

Compound activity as filed in PubChem BioAssay.
